ChEMBL document CHEMBL1148432, “PDE2 inhibition by the PI3 kinase inhibitor LY294002 and analogues” (Bioorg Med Chem Lett, 2004)

Biological target: Phosphodiesterase 3 (Homo sapiens, UniProt Q14432+Q13370)
Assay: Inhibition of human platelet phosphodiesterase 3
Outline: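 PDE3 was separated from PDE2 in human platelet lysate by anion-exchange chromatography. It was assayed under conditions optimal for that isozyme, with the AMP product quantified by reverse-phase HPLC.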

Row | IC50 | Structure (SMILES)
1 | 100 µM | O=c1cc(N2CCOCC2)oc2c(-c3ccccc3)cccc12 [LY-294002]

Biological target: T1, cGMP-dependent 3',5'-cyclic phosphodiesterase (Homo sapiens, UniProt O00408)
Assay: Inhibitory activity against human platelet phosphodiesterase 2 at 50 uM expressed as percent basal value
Outline: (§1)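 PDE2 was purified from human platelet lysate by anion-exchange chromatography. The enzyme was premixed in HEPES buffer with cGMP and inhibitor or DMSO for 90 s at 37 °C, then started with cAMP substrate. The reaction was stopped after 5 min by heating at 100 °C for 3 min. AMP was measured by reverse-phase HPLC at 254 nm against standards and expressed as % of DMSO control (mean ± SE, n ≥ 3).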

T1 sequence (O00408 whole entry): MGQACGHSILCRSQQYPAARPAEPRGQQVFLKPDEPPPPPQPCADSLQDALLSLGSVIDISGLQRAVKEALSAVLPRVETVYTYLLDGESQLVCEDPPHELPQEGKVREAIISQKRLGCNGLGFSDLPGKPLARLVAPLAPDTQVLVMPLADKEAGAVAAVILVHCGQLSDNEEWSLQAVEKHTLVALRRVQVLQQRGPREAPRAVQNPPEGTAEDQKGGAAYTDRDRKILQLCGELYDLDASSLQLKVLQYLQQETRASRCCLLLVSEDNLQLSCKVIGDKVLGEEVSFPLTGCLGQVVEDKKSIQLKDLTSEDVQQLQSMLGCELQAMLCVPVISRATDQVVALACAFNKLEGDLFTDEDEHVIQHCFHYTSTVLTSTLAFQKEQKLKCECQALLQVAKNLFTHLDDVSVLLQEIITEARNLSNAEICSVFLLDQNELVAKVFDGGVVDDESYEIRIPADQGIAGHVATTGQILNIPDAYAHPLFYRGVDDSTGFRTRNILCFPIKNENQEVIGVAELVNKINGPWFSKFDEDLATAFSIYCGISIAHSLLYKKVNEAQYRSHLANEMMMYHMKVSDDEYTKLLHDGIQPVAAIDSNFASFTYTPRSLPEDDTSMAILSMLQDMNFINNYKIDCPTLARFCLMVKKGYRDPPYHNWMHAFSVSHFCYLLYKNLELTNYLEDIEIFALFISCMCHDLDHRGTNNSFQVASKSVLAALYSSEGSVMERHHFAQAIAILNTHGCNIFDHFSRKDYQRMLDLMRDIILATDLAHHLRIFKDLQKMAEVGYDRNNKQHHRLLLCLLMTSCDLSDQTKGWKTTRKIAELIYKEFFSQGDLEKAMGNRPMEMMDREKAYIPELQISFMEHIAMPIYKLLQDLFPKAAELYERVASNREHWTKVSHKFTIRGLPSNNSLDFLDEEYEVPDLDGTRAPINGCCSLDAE

Row | Structure (SMILES) | Remaining activity (% of control)
2 | O=c1cc(N2CCOCC2)oc2c(OCc3cccnc3)cccc12 | 35%
3 | CCc1cc(-c2ccccc2)c2oc(N3CCOCC3)cc(=O)c2c1 | 47%
4 | COc1cc(-c2cccc(Cl)c2)c2oc(N3CCOCC3)cc(=O)c2c1 | 87%
5 | O=c1cc(N2CCOCC2)oc2c(CCc3ccccc3)cccc12 | 43%
6 | Cc1c(C#Cc2ccccc2)ccc2c(=O)cc(N3CCOCC3)oc12 | 44%
7 | O=c1cc(N2CCOCC2)oc2c(O)cccc12 | 19%
8 | O=c1cc(N2CCOCC2)oc2c(C#Cc3ccccc3)cccc12 | 93%
9 | COc1cc(-c2ccccc2)c2oc(N3CCOCC3)cc(=O)c2c1 | 75%
10 | O=c1cc(N2CCOCC2)oc2c(-c3ccccc3C(F)(F)F)cccc12 | 43%
11 | O=c1cc(N2CCOCC2)oc2c(OCc3ccccc3)cccc12 | 40%
12 | O=c1cc(N2CCOCC2)oc2c(-c3ccccc3)cccc12 [LY-294002] | 54%
13 | O=c1cc(N2CCOCC2)oc2c(-c3ccc(Oc4ccccc4)cc3)cccc12 | 75%
14 | O=c1cc(N2CCOCC2)oc2cc(C#Cc3ccccc3)ccc12 | 92%
15 | COc1cccc2c(=O)cc(N3CCOCC3)oc12 | 20%
16 | COc1cc(-c2ccc(Cl)cc2)c2oc(N3CCOCC3)cc(=O)c2c1 | 67%
17 | Cc1c(OCc2cccnc2)ccc2c(=O)cc(N3CCOCC3)oc12 | 35%
18 | O=c1cc(N2CCOCC2)oc2c(-c3ccc(F)cc3)cccc12 | 43%
19 | Cc1c(OCc2ccccc2)ccc2c(=O)cc(N3CCOCC3)oc12 | 38%

Next, values leading:

Row | Remaining activity (% of control) | Structure (SMILES)
20 | 22% | O=c1cc(N2CCOCC2)oc2cc(OCc3cccnc3)ccc12
21 | 78% | COc1cc(-c2ccccc2Cl)c2oc(N3CCOCC3)cc(=O)c2c1
22 | 9% | O=c1cc(N2CCOCC2)oc2cc(-c3ccccc3)ccc12
23 | 62% | O=c1cc(N2CCOCC2)oc2c(-c3ccccc3Cl)cccc12
24 | 38% | COc1ccc2oc(N3CCOCC3)cc(=O)c2c1
25 | 47% | COc1ccccc1-c1cccc2c(=O)cc(N3CCOCC3)oc12
26 | 47% | Cc1ccccc1-c1cccc2c(=O)cc(N3CCOCC3)oc12
27 | 12% | O=c1cc(N2CCOCC2)oc2cc(OCc3ccccc3)ccc12
28 | 60% | Cc1cc(-c2ccccc2)c2oc(N3CCOCC3)cc(=O)c2c1
29 | 69% | O=c1cc(N2CCOCC2)oc2c(-c3ccccc3)cc(O)cc12
30 | 31% | Cc1c(-c2ccccc2)ccc2c(=O)cc(N3CCOCC3)oc12

Biological target: T1, cGMP-dependent 3',5'-cyclic phosphodiesterase
Assay: Inhibition of human platelet phosphodiesterase 2
Outline: as §1

Row | IC50 | Structure (SMILES)
31 | 9 µM | COc1cc(-c2cccc(Cl)c2)c2oc(N3CCOCC3)cc(=O)c2c1
32 | 6 µM | O=c1cc(N2CCOCC2)oc2c(C#Cc3ccccc3)cccc12
33 | 5 µM | CCCCCC[C@@H]([C@@H](C)O)n1cnc2c(N)ncnc21 [EHNA]
34 | 40 µM | O=c1cc(N2CCOCC2)oc2c(-c3ccccc3)cccc12 [LY-294002]
